Data from ChEMBL document CHEMBL1147646, “Novel benzofuran derivatives for PET imaging of beta-amyloid plaques in Alzheimer's disease brains” (J Med Chem, 2006).
pKi: −log10 of the molar value. Values belong to the molecule of their own block, whether it stands above or below them. The source made the active and inactive calls. The rule behind the calls is not given here.

Tests used:
[1] = molecular target: T1, Amyloid-beta precursor protein (Homo sapiens, UniProt P05067); test: Ability for neuropathological staining of cerebrovascular amyloid plaque in human corpse AD brain; type: functional
T1 sequence (P05067 whole entry): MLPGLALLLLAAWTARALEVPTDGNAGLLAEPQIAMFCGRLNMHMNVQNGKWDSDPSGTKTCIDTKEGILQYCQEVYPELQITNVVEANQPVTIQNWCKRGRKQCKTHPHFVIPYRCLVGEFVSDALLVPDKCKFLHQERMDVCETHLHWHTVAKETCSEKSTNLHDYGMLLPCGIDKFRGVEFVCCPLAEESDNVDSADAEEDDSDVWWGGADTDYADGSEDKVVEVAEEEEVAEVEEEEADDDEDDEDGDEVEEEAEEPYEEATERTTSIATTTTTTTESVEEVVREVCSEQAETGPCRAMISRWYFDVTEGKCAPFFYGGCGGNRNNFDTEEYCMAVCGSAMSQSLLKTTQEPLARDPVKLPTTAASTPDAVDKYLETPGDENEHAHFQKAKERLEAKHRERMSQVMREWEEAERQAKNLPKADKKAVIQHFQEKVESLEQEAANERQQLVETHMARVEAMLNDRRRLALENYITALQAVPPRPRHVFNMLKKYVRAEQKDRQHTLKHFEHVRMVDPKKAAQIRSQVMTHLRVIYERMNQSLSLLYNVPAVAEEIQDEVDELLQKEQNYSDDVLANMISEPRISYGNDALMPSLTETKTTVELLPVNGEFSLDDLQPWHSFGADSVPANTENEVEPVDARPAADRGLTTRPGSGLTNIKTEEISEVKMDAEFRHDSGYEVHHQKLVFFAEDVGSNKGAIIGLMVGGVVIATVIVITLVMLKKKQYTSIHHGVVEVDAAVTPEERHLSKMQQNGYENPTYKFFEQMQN
Summary of the method: (§1)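 Postmortem temporal cortex from two AD cases, 5 µm paraffin serial sections deparaffinized in xylene/ethanol, washed in water then PBS, immersed in compound solution at various concentrations (50% ethanol in PBS above 0.5 mM), PBS wash 15 min, mounted; viewed by fluorescence microscopy (G-filter); serial sections immunostained for Aβ and tau with DAB.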

[2] = molecular target: T1, Amyloid-beta precursor protein; test: Labelling of accumulated amyloid plaque in Tg2576 transgenic mouse brain hippocampus expressing human APP after 30 mins; type: functional, tissue-based; conditions: tested as the 11C-labelled form
[3] = molecular target: T1, Amyloid-beta precursor protein; test: Labelling of accumulated amyloid plaque in Tg2576 transgenic mouse brain cerebral cortex expressing human APP after 30 mins; type: functional, tissue-based; conditions: tested as the 11C-labelled form
[4] = molecular target: T1, Amyloid-beta precursor protein; test: Ability for neuropathological staining of amyloid plaque in human corpse AD brain temporal cortex; type: functional, tissue-based; summary of the method: as §1
[5] = molecular target: Microtubule-associated protein tau (Homo sapiens) (UniProt P10636); test: Ability for neuropathological staining of neurofibrillary tangles in human corpse AD brain temporal cortex
Microtubule-associated protein tau (Homo sapiens), sequence (P10636 whole entry, looked up): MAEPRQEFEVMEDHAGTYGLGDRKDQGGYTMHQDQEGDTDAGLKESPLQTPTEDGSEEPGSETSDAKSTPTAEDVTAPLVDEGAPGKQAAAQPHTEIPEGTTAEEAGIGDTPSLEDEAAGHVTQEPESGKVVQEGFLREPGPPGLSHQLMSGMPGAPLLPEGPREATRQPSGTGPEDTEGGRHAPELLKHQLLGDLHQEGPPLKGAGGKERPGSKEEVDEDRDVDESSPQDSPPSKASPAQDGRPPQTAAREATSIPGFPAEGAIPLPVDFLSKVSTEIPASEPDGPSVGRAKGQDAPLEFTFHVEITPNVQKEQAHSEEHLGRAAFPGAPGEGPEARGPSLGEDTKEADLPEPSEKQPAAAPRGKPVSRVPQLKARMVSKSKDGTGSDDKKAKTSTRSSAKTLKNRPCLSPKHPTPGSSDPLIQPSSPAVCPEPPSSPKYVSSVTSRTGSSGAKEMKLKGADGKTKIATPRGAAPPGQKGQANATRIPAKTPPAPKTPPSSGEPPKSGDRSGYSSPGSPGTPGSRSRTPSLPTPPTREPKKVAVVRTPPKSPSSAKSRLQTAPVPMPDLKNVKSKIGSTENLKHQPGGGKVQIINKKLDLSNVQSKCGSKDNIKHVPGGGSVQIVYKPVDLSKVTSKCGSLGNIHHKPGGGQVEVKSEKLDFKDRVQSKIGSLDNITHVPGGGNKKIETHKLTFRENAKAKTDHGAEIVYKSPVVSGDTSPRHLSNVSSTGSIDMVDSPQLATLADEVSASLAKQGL

[6] = molecular target: T1, Amyloid-beta precursor protein; test: Displacement of [125I]IMPY from beta amyloid in human corpse AD brain
Mus musculus [7] = test: Ratio for drug uptake in iv dosed ddY mouse brain after 2 mins to after 30 mins; type: ADME, organism-based; conditions: in vivo
[8] = Partition coefficient, log P at pH 7.4; type: physicochemical; conditions: octanol/water
Mus musculus [9] = species on record: Mus musculus; test: %Compound removed from ddY mouse brain after 30 mins; type: ADME, organism-based; conditions: in vivo, 0.5 h

Activity [1]: Active
Activity [2]: Active
Activity [3]: Active
Activity [4]: Active
Activity [5]: Active
pKi [6]: 9.15
SMILES: CNc1ccc(-c2cc3cc(O)ccc3o2)cc1

pKi [6]: 7.92
SMILES: COc1ccc2oc(-c3ccc(N(C)C)cc3)cc2c1

pKi [6]: 7.94
SMILES: Nc1ccc(-c2cc3cc(O)ccc3o2)cc1

pKi [6]: 8.89
SMILES: CNc1ccc(-c2cc3cc(OC)ccc3o2)cc1

pKi [6]: 8.55
SMILES: CN(C)c1ccc(-c2cc3cc(O)ccc3o2)cc1

pKi [6]: 8.64
SMILES: COc1ccc2oc(-c3ccc(N)cc3)cc2c1

Ratio (Mus musculus [7]): 0.07
logD [8]: 2.36
washout (Mus musculus [9]): 90%
SMILES: [11CH3]Nc1ccc(-c2cc3cc(O)ccc3o2)cc1
